# A selection: hits, their analogues and other compounds. The true share with any hit is near 1.6%.
# SENP1 inh: inhibitors of human SENP1 SUMO protease catalytic domain; recombinant SENP1 catalytic domain, CyPet-SUMO1-YPet FRET cleavage; inhibition, % at 10 µM; hit rate 0.21% among 360,000; AID 624204;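 active means inhibition at least 30% at 10 µM, raw YFP signal under a set limit, fluorescence ratio 0.5 to 1.5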;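 further: 0% = enzyme with DMSO and 100% = no enzyme wells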
#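 Test system: recombinant human SENP1 catalytic domain, His6-tagged / Medium: pH 8 Tris buffer with EDTA, NaCl, BME, BSA, NP40, catalase / Also added: SUMO1 FRET substrate flanked by Cypet and Ypet, 25 nM / Times: 50 min reaction at room temperature / Signal: FRET, CFP and YFP emission / Control set: no-enzyme low control and enzyme-plus-DMSO high control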
# Rpn11 block: Rpn11 (human) deubiquitinase inhibition | human 26S proteasome, Ub4-pepOG fluorescence polarization; 20S core pre-blocked with epoxomicin | inhibition, % at 20 µM | hit rate 0.59% among 360,000 | AID 588493;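 active means inhibition at 20 µM, scaled to each plate's controls, above about 33%, limit read from the data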
# HNF4A DNA FP: change in binding of human HNF4 alpha to DNA | P41235 | AID 1224865 | HNF4a-FITC DNA binding, fluorescence polarization, 1 h | hit rate 0.3% among 360,000 | activity change, % at 10 µM; in the data active means activity change above about 30%, passing the limit was not always enough
# TPT1 inhibitor: C. albicans TPT1 enzyme inhibition. inhibition, % at 5 µM. hit rate 0.81% among 300,000. recombinant caTPT1, FP RNA substrate dephosphorylation;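 active means inhibition above the mean of all tested compounds plus 3 SD, set per screening campaign, cut at about 24% in these data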;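 further: plate controls were DMSO alone for no effect and ferristatin control at 100 nM for full effect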
# CSN inh: inhibitors of human CSN-mediated cullin deneddylation; AID 651999; hit rate 0.38% among 360,000; Purified CSN, SCF-Nedd8-OG deneddylation, fluorescence polarization; inhibition, % at 12.5 µM; Q92905;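 active means pattern-corrected inhibition above about 35%, with an unprinted fluorescence ratio check between 0.5 and 1.5, limit read from the data, passing the limit was not always enough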;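 further: 0% = enzyme with substrate and 100% = substrate without enzyme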
#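 Test system: Human Csn5 produced in HEK293T cells | Compound: 12.5 µM single point | Times: 90 min, room temperature | Signal: Fluorescence polarization readout | Read-out basis: % inhibition of substrate cleavage by Csn5 | Controls: no-enzyme wells high, enzyme-with-substrate wells low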
# Rpn11 confirm: confirmation of human proteasome Rpn11 inhibitors; shares compounds with Rpn11 block; purified human 26S proteasome, Ub4-pepOG fluorescence polarization; proteasome pretreated with epoxomicin; hit rate 29% among 1,900; AID 602318; inhibition, % at 20 µM
# MMP-2 inh: MMP-2 (human) inhibition counter-screen | shares compounds with Rpn11 block | recombinant MMP-2, FRET peptide cleavage fluorescence | inhibition, % at 20 µM | hit rate 4% among 1,900 | AID 602330;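 further: human MMP-2 activated beforehand with APMA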
# Thrombin inh: counter-screen for RPN11 inhibitors: inhibition of bovine thrombin | shares compounds with Rpn11 block | bovine thrombin cleavage of Ub4-pepOG, fluorescence polarization | inhibition, % at 20 µM | hit rate 13% among 1,900 | AID 602333;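 active means mean inhibition at least 40% at 20 µM, or signal 3 deviations below plate average, so some actives read negative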;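 further: plate controls were thrombin with DMSO for no effect and buffer wells lacking thrombin for full effect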
# Target sequence (P00735 whole entry, looked up): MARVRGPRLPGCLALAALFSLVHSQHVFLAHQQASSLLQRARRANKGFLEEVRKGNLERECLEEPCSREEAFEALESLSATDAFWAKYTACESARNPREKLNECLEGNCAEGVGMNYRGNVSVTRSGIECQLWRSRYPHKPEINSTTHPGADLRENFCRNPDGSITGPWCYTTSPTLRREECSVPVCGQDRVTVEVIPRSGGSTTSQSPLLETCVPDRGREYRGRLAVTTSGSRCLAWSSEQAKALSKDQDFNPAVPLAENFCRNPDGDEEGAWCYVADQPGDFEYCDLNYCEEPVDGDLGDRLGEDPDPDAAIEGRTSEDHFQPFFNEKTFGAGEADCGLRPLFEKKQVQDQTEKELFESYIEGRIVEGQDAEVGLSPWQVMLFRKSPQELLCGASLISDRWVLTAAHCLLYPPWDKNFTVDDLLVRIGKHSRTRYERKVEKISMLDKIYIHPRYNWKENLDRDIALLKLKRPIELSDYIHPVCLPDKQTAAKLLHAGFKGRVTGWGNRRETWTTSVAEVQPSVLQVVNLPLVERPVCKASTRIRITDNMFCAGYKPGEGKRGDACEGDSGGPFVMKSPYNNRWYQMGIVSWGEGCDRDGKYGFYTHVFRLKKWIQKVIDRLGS
# The depositor's hits bear a star; x = no result shown; + = active, no number. Unless noted, no stated cut-off is given here; in the data, active means inhibition above about 40%; inactive means the rest.
SMILES,SENP1 inh,Rpn11 block,HNF4A DNA FP,TPT1 inhibitor,CSN inh,Rpn11 confirm,MMP-2 inh,Thrombin inh
O=C(NCc1ccc(Cl)cc1)c1ccc(OCC2CCCO2)cc1 (centres undefined),0,37*,-7,-2,1,-3,-17,-10
CC(C)CC(=O)Nc1ccc2c(c1)nc(CCN1CCOCC1)n2C,-1,1,0,-3,2,x,x,x
OC[C@@H]1CN(Cc2ccc(-c3ccccc3)cc2)C[C@H](n2cnc3c(NCc4ccco4)ncnc32)O1,-1,3,-1,x,-1,x,x,x
N#C/C(=C\c1ccc(OC(=O)c2ccc(Cl)s2)cc1)c1nc2ccccc2[nH]1,-23,49*,-7,-3,4,-12,0,-33
COc1ccc(NS(=O)(=O)c2ccc(C)c(NC(=O)CN3C(=O)NC4(CCCC4)C3=O)c2)cc1,-1,83*,40,x,109*,76*,-132,4
CC(=O)c1ccc(NC(=O)CN2CCN(c3ccccc3)CC2)cc1,-1,-5,2,1,2,x,x,x
CCOC(=O)C1=CCC(c2cc3ccccc3[nH]2)NC1 (centres undefined),-61,x,1,x,7,x,x,x
Cc1cccc(C(O)C(O)c2cccc(C)n2)n1 (centres undefined),0,99*,21,x,6,-4,1,8
Cc1ccccc1NC(=O)Cn1nnc(S(=O)(=O)c2ccc(C(C)(C)C)cc2)c1N,-1,55*,13,1,-5,31,-17,-6
CC(=O)C1=C(C)NC(SCC(=O)c2ccc(Cl)cc2Cl)=C(C#N)C1c1ccco1 (centres undefined),-27,50*,14,16,12,13,-10,15
Cc1ccc(C2CC(=O)C=C(Nc3ccc(Cl)cc3)C2)cc1 (centres undefined),-27,85*,35*,-5,3,-6,-65,-15
Cc1ccc(S(=O)(=O)N(C)c2ccc(OC(=O)c3cccs3)cc2)cc1C,-5,-1,1,x,-4,x,x,x
NCCCC[C@@H]1NC(=O)c2cc([N+](=O)[O-])cc(I)c2SC[C@@H](C(N)=O)NC(=O)[C@H](Cc2ccc(O)cc2)NC1=O,3,44*,-4,0,7,11,-4,-44
O=C(Cn1c2ccccc2c(=O)c2ccccc21)N/N=C/c1cc([N+](=O)[O-])ccc1N1CCCCCC1,-27,+,-22,16,34,19,8,12
O=[N+]([O-])c1cc(C(F)(F)F)ccc1N1CCN(S(=O)(=O)c2ccc3c(c2)CCCC3)CC1,2,0,-1,-1,5,x,x,x
O=C(NCC(c1ccco1)N1CCc2ccccc2C1)C(=O)Nc1ccc(F)cc1F (centres undefined),-4,3,0,1,1,x,x,x
Cc1cc(NC2C3CC4CC(C3)CC2C4)n2nnnc2n1 (centres undefined),-5,3,4,-2,4,x,x,x
O=C1CCCC(O)=C1N=Nc1ccc(Cl)c(Cl)c1,2,1,1,-1,0,x,x,x
Cc1ccc(-n2c(=O)c3cc4c(=O)n(-c5ccc(C)c(C)c5)c(=O)c4c(C(=O)c4ccc(C(=O)O)cc4)c3c2=O)cc1C,4,109*,-58,-1,84*,4,11,39
O=C(O)c1ccc(COc2ccccc2C=C2C(=O)c3ccccc3C2=O)cc1,-1,46*,2,5,-1,66*,-18,15
COc1ccc(/C=C2\Oc3cc(OCC(N)=O)ccc3C2=O)cc1OC,-28,8,4,15,4,x,x,x
COc1ccc(S(=O)(=O)N2CCSC2C)cc1C (centres undefined),-1,7,-2,x,1,x,x,x
CCc1ccc(CN2C(=O)c3ccccc3C2C(=O)NC(C)CC)cc1 (centres undefined),0,-4,-2,-1,7,x,x,x
COc1ccc(C2C(C#N)=C(N)Oc3cc(C)n(Cc4ccco4)c(=O)c32)cc1 (centres undefined),2,46*,-5,7,13,23,-23,6
COc1ccc(-c2ccc3c(c2)S(=O)(=O)c2cccc(C(=O)N4CCN(c5c(Cl)cncc5Cl)CC4)c2C3=O)cc1OC,51*,76*,42*,x,21,43*,-13,17
SMILES,SENP1 inh,Rpn11 block,HNF4A DNA FP,TPT1 inhibitor,CSN inh,Rpn11 confirm,MMP-2 inh,Thrombin inh
COc1ccccc1N1CCN(Cc2cc(Br)c(O)c3ncccc23)CC1,-4,45*,0,-6,1,31,34,-21
O=C1C=C(OCCF)CC(c2ccc(Br)cc2)O1 (centres undefined),4,x,-1,x,0,x,x,x
O=[N+]([O-])c1cccc(S(=O)(=O)NCCCn2ccnc2)c1,2,-4,3,-1,-1,x,x,x
O=C(NNS(=O)(=O)c1ccc(Br)cc1)c1csnn1,1,-1,-3,x,1,x,x,x
CCOC(=O)N1CCN(S(=O)(=O)c2ccc(C(=O)Nc3sc4c(c3C(=O)OC)CCN(C)C4)cc2)CC1,-45,1,7,-2,-1,x,x,x
Cc1ccc(Nc2nc(-c3ccc(C)cc3)c(CC(=O)O)s2)cc1,-26,76*,16,9,65*,33,10,20
C/C(=N\Nc1ccc([N+](=O)[O-])cc1)c1ccc(-n2nncc2C)cc1,-28,62*,21,24,45,20,0,-17
Cc1cc(C)c2c(=O)[nH]c(=O)n(Cc3ccccc3)c2n1,-6,80*,5,12,27,95*,30,50*
CCOc1ccc2nc(NC(=O)CN3CCN(CC)CC3)sc2c1,0,4,-2,x,-5,x,x,x
Cc1cc(C)c2nc(SCC(=O)NCCC3=CCCCC3)cc(C)c2c1,0,-1,3,2,-1,x,x,x
O=C1N/C(=C/c2ccc(N3CCOCC3)cc2)C(=O)N1Cc1ccc(F)cc1,-35,0,-3,-5,2,x,x,x
COC(=O)c1cc2ccc(OC)c(OC)c2c(=O)s1,-3,-6,-2,-2,0,x,x,x
CCn1c(CN2CCN(C(c3ccccc3)c3ccccc3)CC2)nc2c1c(=O)n(C)c(=O)n2C,-8,4,5,-8,2,x,x,x
CCC(CC)C(=O)N(C)c1c(C)nc2c(OCCOc3ccc(F)cc3)cccn12,2,1,2,x,-1,x,x,x
Cc1cccc(NC(=O)/C(=C\c2ccco2)NC(=O)c2cccs2)c1,-11,32*,14,12,8,4,-5,7
